ED50 and Solubility data for 52 compounds are collected here from ChEMBL document CHEMBL1122496, “A new class of nonhormonal pregnancy-terminating agents. Synthesis and contragestational activity of 3,5-diaryl-s-triazoles” (J Med Chem, 1983).

Data set [1] deals with Rattus norvegicus. Description: Pregnancy-terminating activity in rat when administered po. It is filed as functional.
Data set [2] deals with Cricetinae gen. sp. Description: (§1) Pregnancy-terminating activity in hamster when administered sc. The class given is functional.
Data set [3] relates to Cricetinae gen. sp. Description: Pregnancy-terminating activity in hamster when administered perorally. The class given is functional, Cricetulus griseus. The conditions noted are these: po.
The test system of data set [4] is Rattus norvegicus. The data set can be described thus: Pregnancy-terminating activity in rat when administered sc. The class given is functional. In a few lines: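 Pregnant rats were dosed once daily for 5 consecutive days, from day 6 to day 10. Compound was given in sesame oil containing 20% benzyl benzoate to groups of 5–30 animals at three to six dose levels.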

For data set [5], the system named is Rattus norvegicus. Description: Pregnancy-terminating activity in Rat when administered sc. The class given is functional. In a few lines: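 Pregnant rats were dosed once daily for 5 consecutive days, from day 6 to day 10. Compound was given in sesame oil containing 20% benzyl benzoate to groups of 5–30 animals at three to six dose levels. ED50 is the dose that terminated pregnancy in 50% of the animals.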

Data set [6] is described as follows: Solubility in sesame oil containing 20% of benzyl benzoate. It is filed as physicochemical.
In data set [7] the test system is Cricetinae gen. sp. The data set is described as §1. The class given is functional, Cricetulus griseus. In a few lines: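 Pregnant hamsters were dosed daily for 5 consecutive days, from day 4 to day 8. Compound was given in sesame oil with 20% benzyl benzoate to groups of 5–30 animals at three to six dose levels. ED50 is the dose that ended pregnancy in half of the animals.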

Where [8] appears, read: Cricetinae gen. sp., sc, read-out: ED50.

Molecules are shown by their SMILES.

Regarding `COc1cccc(-c2n[nH]c(-c3ccc(C)cc3C)n2)c1`, the ED50 with Rattus norvegicus [1] was above 10 mg/kg; in the data set on Cricetinae gen. sp. [2] (setting [8]) it was 0.04 mg/kg; in the data set with Cricetinae gen. sp. [3], 10 mg/kg; in the data set on Rattus norvegicus [4], 0.6 mg/kg. Take `Cc1ccc(-c2n[nH]c(-c3ccccc3)n2)cc1`: in the data set with Cricetinae gen. sp. [2] (setting [8]), the 50% effective dose (ED50) was above 20 mg/kg. Take `Cc1cc(Cl)ccc1-c1n[nH]c(-c2ccccc2)n1`: the ED50 was 0.14 mg/kg with Cricetinae gen. sp. [2] (setting [8]) and 4 mg/kg with Cricetinae gen. sp. [3]. For `CCCCc1ccccc1-c1n[nH]c(-c2ccccc2)n1`, the ED50 in the data set on Cricetinae gen. sp. [2] (setting [8]) came to 17 mg/kg. As to `C=CCOc1cccc(-c2nc(-c3ccccc3C)n[nH]2)c1`, the ED50 is 0.15 mg/kg in the data set with Cricetinae gen. sp. [2] (setting [8]) and 5 mg/kg in the data set with Cricetinae gen. sp. [3].

On to `CCOc1cccc(-c2n[nH]c(-c3ccccc3C)n2)c1`, for which the figures for the ED50 with Cricetinae gen. sp. [2] (setting [8]) and in the data set on Cricetinae gen. sp. [3] were 0.06 mg/kg and 5 mg/kg, respectively. For `c1ccc(-c2nc3c4ccccc4ccn3n2)cc1`, the values for the median effective dose (ED50) in the data set on Rattus norvegicus [5] and in the data set on Cricetinae gen. sp. [2] (setting [8]) were 2.5 mg/kg and 0.25 mg/kg, respectively. Further, the Solubility in data set [6] is recorded as ~ 10 mg ml-1. Take `COc1cccc(-c2n[nH]c(-c3ccc(C)cc3)n2)c1`: the ED50 in the data set on Cricetinae gen. sp. [2] (setting [8]) is 7 mg/kg. For the compound `CC(C)c1ccccc1-c1n[nH]c(-c2ccccc2)n1`, in the data set with Cricetinae gen. sp. [2] (setting [8]), the ED50 was 10 mg/kg. Same read-out and setting: with `CCc1ccccc1-c1n[nH]c(-c2cccc(OC)c2OC)n1` the figure was 10 mg/kg. As to `C=CCOc1cccc(-c2nc(-c3ccccc3CC)n[nH]2)c1`, the results for the ED50 in the data set with Cricetinae gen. sp. [2] (setting [8]) and in the data set with Cricetinae gen. sp. [3] were 0.12 mg/kg and 5 mg/kg, respectively.

Regarding `COc1cccc(-c2n[nH]c(-c3cc(Cl)ccc3C)n2)c1`, the 50% effective dose (ED50) with Cricetinae gen. sp. [2] (setting [8]) is 0.35 mg/kg.

On to `Cc1ccc(-c2n[nH]c(-c3ccccc3C)n2)cc1`, for which, in the data set on Cricetinae gen. sp. [2] (setting [8]), the 50% effective dose (ED50) was 20 mg/kg.

For `COc1cccc(-c2n[nH]c(-c3cccc(C)c3)n2)c1`, in the data set with Cricetinae gen. sp. [2] (setting [8]), the median effective dose (ED50) came to 15 mg/kg. The same measure, in the same setting: with `Cc1cccc(-c2n[nH]c(-c3ccccc3)n2)c1` the figure was above 20 mg/kg.

In the case of `CCCCc1ccccc1-c1n[nH]c(-c2cccc(OC)c2)n1`, the median effective dose (ED50) in the data set with Cricetinae gen. sp. [2] (setting [8]) was determined as 12 mg/kg; in the data set with Cricetinae gen. sp. [3] it was 10 mg/kg. As to `Cc1ccccc1-c1nc(-c2ccc(N(C)C)cc2)n[nH]1`, the median effective dose (ED50) with Cricetinae gen. sp. [2] (setting [8]) came out at 10 mg/kg. `CCc1ccccc1-c1n[nH]c(-c2cccc(F)c2)n1`: the figures for the 50% effective dose (ED50) with Cricetinae gen. sp. [2] (setting [8]) and with Cricetinae gen. sp. [3] were 0.4 mg/kg and above 5 mg/kg, respectively. In the case of `COc1cccc(-c2n[nH]c(-c3cc(OC)ccc3C)n2)c1`, in the data set with Cricetinae gen. sp. [2] (setting [8]), the median effective dose (ED50) was found to be 1 mg/kg. Turning to `CCc1ccccc1-c1n[nH]c(-c2ccc(OC)cc2)n1`, the median effective dose (ED50) stood at 0.15 mg/kg with Cricetinae gen. sp. [2] (setting [8]) and 5 mg/kg in the data set with Cricetinae gen. sp. [3].

With `Cc1ccccc1-c1n[nH]c(-c2cccc(C(F)(F)F)c2)n1`, the values for the median effective dose (ED50) in the data set on Cricetinae gen. sp. [2] (setting [8]) and in the data set on Cricetinae gen. sp. [3] were 0.6 mg/kg and above 20 mg/kg, respectively. On to `Cc1ccccc1-c1n[nH]c(-c2ccccc2)n1`, for which the ED50 amounted to 50 mg/kg with Rattus norvegicus [1]; 2 mg/kg in the data set with Rattus norvegicus [5]; 0.3 mg/kg in the data set with Cricetinae gen. sp. [2]; 0.3 mg/kg in the data set on Cricetinae gen. sp. [2] (setting [8]); 10 mg/kg in the data set with Cricetinae gen. sp. [3]; 2 mg/kg in the data set with Rattus norvegicus [4]. In data set [6], this compound registered a Solubility above 100 mg/mL. Consider `Cc1ccccc1-c1n[nH]c(-c2cccc(Cl)c2)n1`, for which the ED50 was 0.6 mg/kg in the data set on Cricetinae gen. sp. [2] (setting [8]) and above 20 mg/kg in the data set on Cricetinae gen. sp. [3].

`Cc1ccccc1-c1n[nH]c(-c2ccc(-c3ccccc3)cc2)n1`: the ED50 with Cricetinae gen. sp. [2] (setting [8]) worked out at 10 mg/kg. Regarding `COc1cccc(-c2n[nH]c(-c3ccccc3C=O)n2)c1`, the ED50 with Cricetinae gen. sp. [2] (setting [8]) was 0.1 mg/kg; with Cricetinae gen. sp. [3], 10 mg/kg. As for `COc1ccc(-c2n[nH]c(-c3ccccc3)n2)c(C)c1`, the median effective dose (ED50) with Cricetinae gen. sp. [2] (setting [8]) is above 10 mg/kg. Regarding `Cc1ccccc1-c1n[nH]c(-c2ccccc2C)n1`, the values for the 50% effective dose (ED50) in the data set with Cricetinae gen. sp. [2] (setting [8]) and in the data set with Cricetinae gen. sp. [3] were 0.7 mg/kg and above 10 mg/kg, respectively. In the same order, the values of `COc1cccc(-c2n[nH]c(-c3ccccc3C)n2)c1` are 0.08 mg/kg and 5 mg/kg. For `CCc1ccccc1-c1n[nH]c(-c2cc(OC)cc(OC)c2)n1`, the 50% effective dose (ED50) in the data set with Cricetinae gen. sp. [2] (setting [8]) amounted to 10 mg/kg.

Take `CCc1ccccc1-c1n[nH]c(-c2cccc(-c3ccccc3)c2)n1`: the ED50 with Cricetinae gen. sp. [2] (setting [8]) and in the data set on Cricetinae gen. sp. [3] was 10 mg/kg throughout. Consider `COc1cccc(-c2n[nH]c(-c3ccccc3C(C)C)n2)c1`, for which the ED50 with Cricetinae gen. sp. [2] (setting [8]) turned out to be 4 mg/kg; with Cricetinae gen. sp. [3], 10 mg/kg. In the case of `COc1cccc(-c2n[nH]c(-c3ccc(Cl)cc3C)n2)c1`, the ED50 with Rattus norvegicus [1] is above 10 mg/kg; in the data set with Cricetinae gen. sp. [2] (setting [8]) it was 0.04 mg/kg; in the data set on Cricetinae gen. sp. [3], 5 mg/kg; in the data set with Rattus norvegicus [4], 0.5 mg/kg. Regarding `c1ccc(-c2nc3n(n2)CCc2ccccc2-3)cc1`, the values for the ED50 with Rattus norvegicus [5] and in the data set with Cricetinae gen. sp. [7] were 16 mg/kg and 1 mg/kg, respectively. In addition, in data set [6], the Solubility is listed as ~ 100 mg ml-1. `c1ccc(-c2nc3n(n2)Cc2ccccc2-3)cc1`: the 50% effective dose (ED50) in the data set on Rattus norvegicus [5] was 1.8 mg/kg; in the data set with Cricetinae gen. sp. [7], 3.5 mg/kg. For the same compound, in data set [6], the Solubility is reported as ~ 30 mg ml-1. Turning to `COc1cccc(-c2nc(-c3ccc(OC)cc3C)n[nH]2)c1`, the ED50 in the data set on Cricetinae gen. sp. [2] (setting [8]) was 0.2 mg/kg; in the data set on Cricetinae gen. sp. [3], above 5 mg/kg. `Cc1cccc(-c2n[nH]c(-c3ccccc3C)n2)c1`: the median effective dose (ED50) with Cricetinae gen. sp. [2] (setting [8]) was 4 mg/kg.

Regarding `COc1cccc(-c2n[nH]c(-c3ccccc3CO)n2)c1`, the ED50 turned out to be 0.08 mg/kg in the data set on Cricetinae gen. sp. [2] (setting [8]) and 15 mg/kg in the data set on Cricetinae gen. sp. [3]. Consider `Cc1ccc(C)c(-c2n[nH]c(-c3ccccc3)n2)c1`, for which the ED50 in the data set with Cricetinae gen. sp. [2] (setting [8]) is above 10 mg/kg.

In the case of `CCc1ccccc1-c1n[nH]c(-c2ccccc2)n1`, the figures for the ED50 in the data set on Cricetinae gen. sp. [2] (setting [8]) and with Cricetinae gen. sp. [3] were 0.15 mg/kg and 5 mg/kg, respectively.

`CCc1ccccc1-c1n[nH]c(-c2cccc(C)c2C)n1`: the ED50 with Cricetinae gen. sp. [2] (setting [8]) came out at 2 mg/kg.

Consider `c1ccc(-c2n[nH]c(-c3ccccc3)n2)cc1`, for which the ED50 came to 6 mg/kg with Cricetinae gen. sp. [2] (setting [8]) and 10 mg/kg with Cricetinae gen. sp. [3].

Consider `CCc1ccccc1-c1n[nH]c(-c2ccc3c(c2)OCO3)n1`, for which the median effective dose (ED50) in the data set with Rattus norvegicus [1] was around 20 mg/kg; in the data set with Cricetinae gen. sp. [2] (setting [8]), 0.03 mg/kg; with Cricetinae gen. sp. [3] it was 3 mg/kg; with Rattus norvegicus [4], 0.6 mg/kg.

Consider `Cc1ccccc1-c1n[nH]c(-c2ccc(F)cc2)n1`, for which the ED50 in the data set with Cricetinae gen. sp. [2] (setting [8]) is 3.5 mg/kg. On the same count and under the same terms, with `Cc1ccccc1-c1n[nH]c(-c2ccccc2Cl)n1` the figure was 15 mg/kg; with `Cc1ccccc1-c1n[nH]c(-c2ccc(Cl)cc2)n1`, 4 mg/kg.

`COc1ccc(C)c(-c2n[nH]c(-c3ccccc3)n2)c1`: the ED50 in the data set with Cricetinae gen. sp. [2] (setting [8]) is above 10 mg/kg. The same measure, in the same setting: with `COc1cccc(-c2n[nH]c(-c3cc(C)ccc3C)n2)c1` the figure was 2.5 mg/kg. Take `COc1ccccc1-c1n[nH]c(-c2ccccc2C)n1`: the ED50 in the data set with Cricetinae gen. sp. [2] (setting [8]) is 0.5 mg/kg; in the data set with Cricetinae gen. sp. [3] it was above 5 mg/kg.

For the compound `CCc1ccccc1-c1n[nH]c(-c2ccc(OC)c(OC)c2)n1`, the results for the ED50 with Cricetinae gen. sp. [2] (setting [8]) and in the data set on Cricetinae gen. sp. [3] were 0.05 mg/kg and above 5 mg/kg, respectively. For `Cc1ccc(-c2n[nH]c(-c3ccccc3)n2)c(C)c1` the same measures were 0.2 mg/kg and above 5 mg/kg. For the compound `CCOc1cccc(-c2n[nH]c(-c3ccccc3CC)n2)c1`, the ED50 was above 10 mg/kg in the data set with Rattus norvegicus [1], 0.04 mg/kg in the data set on Cricetinae gen. sp. [2] (setting [8]), 4 mg/kg in the data set on Cricetinae gen. sp. [3] and 0.3 mg/kg with Rattus norvegicus [4].

`Cc1ccc(Cl)cc1-c1n[nH]c(-c2ccccc2)n1`: the median effective dose (ED50) in the data set on Cricetinae gen. sp. [2] (setting [8]) stood at 1.2 mg/kg.

In general, ED50 refers to the dose that gives a 50% effect, or the effect in half of the subjects. In general, Solubility refers to how much of the substance goes into solution per volume. Lower therefore signals a poorly soluble substance.
